Results reported in publication PMC8123931 (Nature chemical biology, 2020).
Read-outs that look alike come from different tables or passages of the source.

Legend:
MaMTH stable bait cells = test: Reporter cell viability; assay type: cell-based
Method in brief: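 MaMTH stable bait cells seeded at 10,000 cells/well in 96-well plates. Next day treated across a dose range of test compound, with 0.5 μg/mL tetracycline to induce bait expression. Viability measured by CellTiter-Glo luminescence after 72 h of drug exposure.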

[1] = system: PC9 EGFR ex19del/T790M/C797S cells; test: Western analysis of EGFR activation and downstream signalling; assay type: cell-based; details: for EGFR activation and signalling through ERK and AKT: 20 µM; for EGFR activation and signalling through ERK and AKT / EGFR phosphorylation/activation / phosphorylation of downstream signalling partners: 2 hours treatment; for potency towards mutant EGFR relative to EMI1: 10 µM dose; for EGFR phosphorylation/activation: compared with PC9 ex19del cells; for phosphorylation of downstream signalling partners: triple mutant cells
[2] = system: PC9 EGFR ex19del/T790M/C797S cells; test: Microtubule imaging; assay type: cell-based
ALK = ALK (Homo sapiens, UniProt Q9UM73); details: dose response
[3] = system: RTK bait (MET, FGFR4, AXL, ALK, EGFR); details: for bait expression: EGFR WT and mutant baits
EGFR L858R/T790M/C797S [4] = molecular target: T1, EGFR L858R/T790M/C797S (Homo sapiens, UniProt P00533, C797S/L858R/T790M); test: MaMTH-DS assay and screen, EGFR L858R/T790M/C797S bait with Shc1 prey; assay type: cell-based
AXL = molecular target: T2, AXL (Homo sapiens, UniProt P30530); test: MaMTH-DS assay, AXL bait with Shc1 prey; assay type: cell-based; details: dose response
T2 sequence (P30530 26-894): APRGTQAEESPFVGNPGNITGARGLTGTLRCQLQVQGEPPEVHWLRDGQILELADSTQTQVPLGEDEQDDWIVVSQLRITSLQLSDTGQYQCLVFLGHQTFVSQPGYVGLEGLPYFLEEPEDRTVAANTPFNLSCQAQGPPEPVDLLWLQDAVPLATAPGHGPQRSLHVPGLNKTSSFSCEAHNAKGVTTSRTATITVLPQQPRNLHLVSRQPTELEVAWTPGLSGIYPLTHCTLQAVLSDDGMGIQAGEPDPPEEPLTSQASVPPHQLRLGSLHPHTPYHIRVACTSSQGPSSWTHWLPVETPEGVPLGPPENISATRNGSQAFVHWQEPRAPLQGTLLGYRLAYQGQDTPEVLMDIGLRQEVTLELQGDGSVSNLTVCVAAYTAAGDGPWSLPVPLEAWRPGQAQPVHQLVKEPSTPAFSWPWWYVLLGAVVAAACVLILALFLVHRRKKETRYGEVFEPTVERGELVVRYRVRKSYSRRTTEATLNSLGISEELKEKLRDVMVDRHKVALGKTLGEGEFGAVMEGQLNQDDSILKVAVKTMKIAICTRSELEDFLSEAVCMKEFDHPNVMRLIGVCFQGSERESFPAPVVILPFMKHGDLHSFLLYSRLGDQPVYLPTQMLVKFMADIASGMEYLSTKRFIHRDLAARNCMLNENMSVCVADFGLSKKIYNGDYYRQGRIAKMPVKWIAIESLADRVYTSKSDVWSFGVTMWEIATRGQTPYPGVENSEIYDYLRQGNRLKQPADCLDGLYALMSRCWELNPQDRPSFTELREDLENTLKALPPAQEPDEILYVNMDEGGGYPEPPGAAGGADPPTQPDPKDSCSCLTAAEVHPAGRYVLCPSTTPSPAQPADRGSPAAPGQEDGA

wild-type EGFR = wild-type EGFR (Homo sapiens, UniProt P00533); test: In vitro kinase assay, recombinant kinase domain; assay type: biochemical; details: 100 µM ATP
EGFR L858R/T790M/C797S [5] = molecular target: T1, EGFR L858R/T790M/C797S; test: In vitro kinase assay, recombinant kinase domain; assay type: biochemical; details: 100 µM ATP
EGFR ex19del/T790M/C797S = EGFR ex19del/T790M/C797S (Homo sapiens, UniProt P00533, C797S/DEL746-750/T790M); test: In vitro kinase assay, recombinant kinase domain; assay type: biochemical; details: 100 µM ATP
EGFR L858R = EGFR L858R (Homo sapiens, UniProt P00533, L858R); test: In vitro kinase assay, recombinant EGFR single mutant; assay type: biochemical; details: compared with triple mutants
EGFR ex19del = test: as above; assay type: biochemical; details: compared with triple mutants
EGFR ex19del/T790M = EGFR ex19del/T790M (Homo sapiens, UniProt P00533, DEL746-750/T790M); test: In vitro kinase assay, recombinant EGFR double mutant; assay type: biochemical
EGFR L858R/T790M = EGFR L858R/T790M (Homo sapiens, UniProt P00533, L858R/T790M); test: as above; assay type: biochemical
[6] = system: PC9 EGFR ex19del/T790M/C797S cells; test: Caspase 3 and 7 assay; assay type: cell-based; details: 72 hours of drug treatment
A549 EGFR WT cells = test: Caspase 3 and 7 assay; assay type: cell-based; details: 72 hours of drug treatment
Method in brief: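 A549 cells were plated in 384-well plates at 5,000 cells per well and exposed to test compound for 72 h. Caspase 3 and 7 activity was then read by luminescence using the Caspase-Glo 3/7 reagent.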

[7] = system: PC9 EGFR ex19del/T790M/C797S organoids; test: Organoid viability assay; assay type: cell-based
[8] = system: HEK293 EGFR L858R/T790M/C797S cells; test: EGFR localization and endosomal trafficking; assay type: cell-based
HEK293 EGFR WT cells = test: EGFR localization and endosomal trafficking; assay type: cell-based; details: 1 µM compound, 30 minutes EGF
[9] = system: HEK293 EGFR L858R/T790M/C797S cells; test: Cell surface biotinylation assay; assay type: cell-based; details: 5 µM compound, 2 hours

ALK, sequence (Q9UM73 19-1620): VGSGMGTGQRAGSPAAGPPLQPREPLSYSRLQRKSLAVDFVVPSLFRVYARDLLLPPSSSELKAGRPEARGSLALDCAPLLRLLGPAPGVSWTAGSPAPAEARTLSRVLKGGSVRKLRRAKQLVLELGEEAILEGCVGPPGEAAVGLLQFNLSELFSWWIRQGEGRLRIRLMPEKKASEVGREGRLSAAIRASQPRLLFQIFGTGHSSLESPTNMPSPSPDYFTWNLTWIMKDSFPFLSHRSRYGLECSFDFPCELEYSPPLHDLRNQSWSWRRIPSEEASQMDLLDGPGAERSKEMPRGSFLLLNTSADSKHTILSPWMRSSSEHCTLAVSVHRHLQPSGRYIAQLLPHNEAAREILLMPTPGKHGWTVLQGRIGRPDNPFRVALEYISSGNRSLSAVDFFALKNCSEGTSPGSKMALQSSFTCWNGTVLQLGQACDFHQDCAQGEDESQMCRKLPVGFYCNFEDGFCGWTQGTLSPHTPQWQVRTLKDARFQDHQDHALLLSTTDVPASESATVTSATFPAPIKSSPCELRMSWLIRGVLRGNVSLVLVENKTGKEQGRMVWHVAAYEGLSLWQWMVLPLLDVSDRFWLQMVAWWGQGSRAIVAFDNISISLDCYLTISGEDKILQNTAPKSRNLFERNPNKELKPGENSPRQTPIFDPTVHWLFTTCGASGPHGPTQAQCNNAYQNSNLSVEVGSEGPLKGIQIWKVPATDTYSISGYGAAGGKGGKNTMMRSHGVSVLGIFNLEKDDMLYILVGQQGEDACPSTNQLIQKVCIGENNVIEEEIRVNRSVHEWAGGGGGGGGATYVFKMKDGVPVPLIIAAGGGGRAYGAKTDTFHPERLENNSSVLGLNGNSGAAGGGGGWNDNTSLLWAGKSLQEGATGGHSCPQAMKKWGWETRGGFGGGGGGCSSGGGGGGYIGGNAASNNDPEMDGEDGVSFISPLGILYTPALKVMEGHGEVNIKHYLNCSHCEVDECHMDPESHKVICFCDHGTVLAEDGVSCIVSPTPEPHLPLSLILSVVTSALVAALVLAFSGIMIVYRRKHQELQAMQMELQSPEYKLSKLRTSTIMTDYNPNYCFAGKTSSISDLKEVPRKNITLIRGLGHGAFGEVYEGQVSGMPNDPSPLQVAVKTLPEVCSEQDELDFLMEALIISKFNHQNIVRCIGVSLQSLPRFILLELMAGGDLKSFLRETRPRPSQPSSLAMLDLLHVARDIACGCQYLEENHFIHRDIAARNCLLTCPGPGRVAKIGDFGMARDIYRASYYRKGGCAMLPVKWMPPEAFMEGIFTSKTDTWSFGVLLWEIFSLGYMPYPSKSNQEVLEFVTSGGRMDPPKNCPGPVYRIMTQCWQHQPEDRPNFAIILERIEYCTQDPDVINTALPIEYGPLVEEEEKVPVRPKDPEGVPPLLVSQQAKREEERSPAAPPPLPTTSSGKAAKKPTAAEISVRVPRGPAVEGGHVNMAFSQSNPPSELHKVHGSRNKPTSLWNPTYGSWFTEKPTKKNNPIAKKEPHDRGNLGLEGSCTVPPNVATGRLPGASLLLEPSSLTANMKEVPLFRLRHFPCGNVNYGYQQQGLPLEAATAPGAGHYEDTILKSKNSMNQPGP

C=CC(=O)Nc1cccc(C)c1Nc1ncc2cc(-c3c(Cl)c(OC)cc(OC)c3Cl)ccc2n1 [BLU9931]
reporter cell viability (MaMTH stable bait cells; FGFR4 bait cells): no effect on reporter cell viability

COc1cc2c(c(OC)c1OC)-c1ccc(OC)c(=O)cc1[C@@H](NC(C)=O)CC2 [Colchicine]
EGFR activation and signalling through ERK and AKT [1]: not evident

CC(=O)O[C@@]12CO[C@@H]1C[C@H](O)[C@@]1(C)C(=O)[C@H](O)C3=C(C)[C@@H](OC(=O)[C@H](O)[C@@H](NC(=O)OC(C)(C)C)c4ccccc4)C[C@@](O)([C@@H](OC(=O)c4ccccc4)[C@H]21)C3(C)C [Docetaxel]
EGFR activation and signalling through ERK and AKT [1]: not evident

CCN(CC)c1ccc2cc(-c3nc4cc(C)ccc4o3)c(=O)oc2c1 [EMI48]
potency towards mutant EGFR relative to EMI1 [1]: greater potency towards mutant EGFR than EMI1 | interphase microtubules and spindle formation [2]: did not affect interphase microtubules, nor have an effect on spindle formation

CCN(CC)c1cc2oc(=O)c(-c3nc4ccccc4o3)cc2cc1C [EMI56]
potency towards mutant EGFR relative to EMI1 [1]: greater potency towards mutant EGFR than EMI1 | interphase microtubules and spindle formation [2]: did not affect interphase microtubules, nor have an effect on spindle formation

COC(=O)Nc1nc2ccc(C(=O)c3cccs3)cc2[nH]1 [Nocodazole]
EGFR activation and signalling through ERK and AKT [1]: not evident

COc1cc(OC)c(/C=C/S(=O)(=O)Cc2ccc(OC)c(NCC(=O)O)c2)c(OC)c1 [Rigosertib]
EGFR activation and signalling through ERK and AKT [1]: not evident

COc1cc(N2CCC(N3CCN(C)CC3)CC2)ccc1Nc1ncc(Cl)c(Nc2ccccc2P(C)(C)=O)n1 [brigatinib]
reporter cell viability (MaMTH stable bait cells; ALK bait cells): cell viability was unaffected | ALK activity (interaction with Shc1) (ALK): strongly reduced, in a dose-dependent manner | bait expression level ([3]; ALK bait): not altered by compound

CC1(COc2ccc3c(c2)ncn3-c2ccc3cccc(N4CCC(N)CC4)c3n2)COC1 [crenolanib]
interaction of Shc1 with EGFR L858R/T790M/C797S (in words) (EGFR L858R/T790M/C797S [4]): none were found to target the EGFR C797S triple mutant

C[C@@H](Oc1cc(-c2cnn(C3CCNCC3)c2)cnc1N)c1c(Cl)ccc(F)c1Cl [crizotinib]
reporter cell viability (MaMTH stable bait cells; MET bait cells): not due to a loss in cell viability

C#Cc1cccc(Nc2ncnc3cc(OCCOC)c(OCCOC)cc23)c1 [erlotinib]
AXL activity (interaction with Shc1) (AXL): not erlotinib control | reporter cell viability (MaMTH stable bait cells; EGFR WT and mutant bait cells): not due to a reduction in reporter cell viability | bait expression [3]: no effect of TKIs on bait expression

COc1cc2c(Oc3ccc(NC(=O)C4(C(=O)Nc5ccc(F)cc5)CC4)cc3F)ccnc2cc1OCCCN1CCOCC1 [foretinib]
AXL activity (interaction with Shc1) (AXL): strongly reduced, in a dose-dependent manner | reporter cell viability (MaMTH stable bait cells; AXL bait cells): cell viability was unaffected | bait expression level ([3]; AXL bait): not altered by compound

CCc1nc(C(N)=O)c(Nc2ccc(N3CCC(N4CCN(C)CC4)CC3)c(OC)c2)nc1NC1CCOCC1 [gilteritinib]
interaction of Shc1 with EGFR L858R/T790M/C797S (in words) (EGFR L858R/T790M/C797S [4]): potent and highly specific inhibitor of the EGFR triple mutant | activity towards triple mutants compared with WT EGFR (wild-type EGFR): significantly more potent activity towards the mutants than WT EGFR | IC50 values, inhibition of kinase domain (in words) (EGFR L858R/T790M/C797S [5]): low nanomolar range | IC50 values, inhibition of kinase domain (in words) (EGFR ex19del/T790M/C797S): low nanomolar range | activity against single mutant (EGFR L858R): less effective | activity against single mutant (EGFR ex19del): less effective | activity against double mutant (EGFR ex19del/T790M): moderate to strong activity | activity against double mutant (EGFR L858R/T790M): moderate to strong activity | caspase 3/7 activity [6]: induced caspase 3 and 7 activity | caspase 3/7 activity (A549 EGFR WT cells): not in A549 epithelial cells carrying EGFR WT | EGFR phosphorylation/activation [1]: reduced EGFR phosphorylation/activation in PC9 ex19del/T790M/C797S triple mutant cells more strongly | phosphorylation of downstream signalling partners [1]: more potently reducing pAKT levels | organoid viability / growth [7]: potently affected the growth of PC9 triple mutant organoids

CO[C@@H]1[C@H](N(C)C(=O)c2ccccc2)C[C@H]2O[C@]1(C)n1c3ccccc3c3c4c(c5c6ccccc6n2c5c31)C(=O)NC4 [midostaurin]
interaction of Shc1 with EGFR L858R/T790M/C797S (in words) (EGFR L858R/T790M/C797S [4]): robust, dose-dependent inhibition | activity towards triple mutants compared with WT EGFR (wild-type EGFR): significantly more potent activity towards the mutants than WT EGFR | activity against single mutant (EGFR L858R): less effective | activity against single mutant (EGFR ex19del): less effective | activity against double mutant (EGFR ex19del/T790M): moderate to strong activity | activity against double mutant (EGFR L858R/T790M): moderate to strong activity | caspase 3/7 activity [6]: induced caspase 3 and 7 activity | caspase 3/7 activity (A549 EGFR WT cells): not in A549 epithelial cells carrying EGFR WT | EGFR phosphorylation/activation [1]: reduced EGFR phosphorylation/activation in PC9 ex19del/T790M/C797S triple mutant cells more strongly | phosphorylation of downstream signalling partners [1]: more potently reducing pAKT and pERK levels | organoid viability / growth [7]: potently affected the growth of PC9 triple mutant organoids | EGF accumulation in EEA1-positive early endosomes ([8]; 1 µM compound, 30 minutes EGF): significantly reduced EGF accumulation in EEA1-positive early endosomes | overall amount of EGFR pY1068 localized to EEA1-positive endosomes ([8]; 1 µM compound, 30 minutes EGF): significantly reduced the overall amount of EGFR pY1068 localized to EEA1-positive endosomes | average amount of activated EGFR per endosome ([8]; 30 min EGF): reduced the amount of activated EGFR per endosome | number of early endosomes carrying activated EGFR ([8]; 30 min EGF): had no effect on total endosome number | EGF accumulation in EEA1-positive early endosomes (HEK293 EGFR WT cells): A similar effect was observed for EGFR WT cells but to a lesser degree | overall amount of EGFR pY1068 localized to EEA1-positive endosomes (HEK293 EGFR WT cells): not in EGFR WT | surface levels of EGFR [9]: not observed

C=CC(=O)Nc1cc(Nc2nccc(-c3cn(C)c4ccccc34)n2)c(OC)cc1N(C)CCN(C)C [osimertinib]
reporter cell viability (MaMTH stable bait cells; EGFR WT and mutant bait cells): not due to a reduction in reporter cell viability | organoid viability / growth [7]: has no effect | EGF accumulation in EEA1-positive early endosomes ([8]; 1 µM compound, 30 minutes EGF): had no effect | surface levels of EGFR [9]: not observed | bait expression [3]: no effect of TKIs on bait expression

CC(C)(C)c1cc(NC(=O)Nc2ccc(-c3cn4c(n3)sc3cc(OCCN5CCOCC5)ccc34)cc2)no1 [quizartinib]
interaction of Shc1 with EGFR L858R/T790M/C797S (in words) (EGFR L858R/T790M/C797S [4]): none were found to target the EGFR C797S triple mutant
